ChEMBL document CHEMBL3400107, “Synthesis, structure-activity relationships, and anticonvulsant activities of 2-amino-4H-pyrido[3,2-e][1,3]thiazin-4-one derivatives as orally active AMPA receptor antagonists” (Bioorg Med Chem, 2015)

What was measured:
Neuron [1] = assay: Inhibition of kainate-induced neurotoxicity in primary rat hippocampal neurons at 10 uM after 24 hrs by LDH assay; format: functional
Outline: (§1)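 Hippocampal cultures from embryonic day 18–20 Wistar rats, used after 8 or 9 days in vitro. Compounds added together with 300 µM kainate. Neuronal injury measured 24 h later as LDH release into the medium. Values are IC50 (concentration for 50% inhibition) or percent inhibition at 10 µM.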

Neuron [2] = assay: Inhibition of kainate-induced neurotoxicity in primary rat hippocampal neurons after 24 hrs by LDH assay; format: functional, cell-based; outline: as §1
Mus musculus = assay: Anticonvulsant activity in po dosed ICR mouse assessed as protection from maximal electroshock-induced seizure measured after 60 mins post dose; format: functional; settings: 1 h
Outline: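 Compounds given orally to mice; 60 min later corneal electroshock applied (50 mA, 0.2 s, 50 Hz). Protection scored as absence of tonic extension. ED50 calculated by probit method, with 95% confidence intervals.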

[3] = Half life in rat at 1 mg/kg, iv; format: ADME, organism-based; set-up: dose 1 mg/kg, route intravenous; settings: in vivo
[4] = Half life in rat at 1 mg/kg, po; format: ADME, organism-based; set-up: dose 1 mg/kg, route oral; settings: in vivo
[5] = Cmax in rat at 1 mg/kg, po; format: ADME, organism-based; set-up: dose 1 mg/kg, route oral; settings: in vivo
[6] = Volume of distribution at steady state in rat at 1 mg/kg, iv; format: ADME, organism-based; set-up: dose 1 mg/kg, route intravenous; settings: in vivo, read-out: Vdss
[7] = AUC(infinity) in rat at 1 mg/kg, po; format: ADME, organism-based; set-up: time infinity, dose 1 mg/kg, route oral; settings: plasma
[8] = AUC(infinity) in rat at 1 mg/kg, iv; format: ADME, organism-based; set-up: time infinity, dose 1 mg/kg, route intravenous; settings: plasma
[9] = Total clearance in rat at 1 mg/kg, iv; format: ADME, organism-based; set-up: dose 1 mg/kg, route intravenous; settings: in vivo
[10] = Tmax in rat at 1 mg/kg, po; format: ADME, organism-based; set-up: dose 1 mg/kg, route oral; settings: in vivo
[11] = Oral bioavailability in rat at 1 mg/kg; format: ADME, organism-based; settings: in vivo

Row | SMILES | inhibition at 10 µM (Neuron [1]) [%] | IC50 (Neuron [2]) [nM] | also measured
1 | CCN(c1ccc(OC)c(OC)c1)c1nc(=O)c2cccnc2s1 | 25 |  | 
2 | Cc1ccccc1N(C)c1nc(=O)c2cccnc2s1 | 4 |  | 
3 | Cc1ccc(N(C)c2nc(=O)c3cccnc3s2)cc1 |  | 10000 | 
4 | CN(c1ccc(OC(F)(F)F)cc1)c1nc(=O)c2cccnc2s1 |  | 2100 | ED50 (Mus musculus): 25.2 mg/kg
5 | CN(c1ccc(Cl)cc1)c1nc(=O)c2ccncc2s1 | 4 |  | 
6 | CN(c1ccc(C(F)(F)F)cc1)c1nc(=O)c2cccnc2s1 |  | 2000 | 
7 | CN(c1nc(=O)c2cccnc2s1)C1CCCCC1 | 16 |  | 
8 | CN(c1ccc(Cl)cc1)c1nc(=O)c2cccnc2s1 |  | 2000 | half-life [3]: 26.4 min; half-life [4]: 34.8 min; ED50 (Mus musculus): 7.4 mg/kg; Cmax [5]: 425 ng/mL; Vd [6]: 1.18 L/kg; AUC(0-inf) [7]: 472 ng·h/mL; AUC(0-inf) [8]: 542 ng·h/mL; clearance [9]: 30.8 mL/min/kg; Tmax [10]: 15 min; bioavailability [11]: 87.1%
9 | CN(c1ccc(Cl)cc1)c1nc(=O)c2sccc2s1 |  | 5400 | 
10 | CN(c1ccc(Cl)cc1)c1nc(=O)c2ccccc2s1 |  | 6500 | 
11 | CCN(c1ccc2c(c1)OCCO2)c1nc(=O)c2cccnc2s1 |  | 600 | 
12 | CN(c1ccc(Br)cc1)c1nc(=O)c2cccnc2s1 |  | 1000 | ED50 (Mus musculus): 23.1 mg/kg
13 | CN(c1ccc(Cl)cc1)c1nc(=O)c2ccccc2o1 | 28 |  | 
14 | C=CCN(c1ccc(C)cc1)c1nc(=O)c2cccnc2s1 |  | 9000 | 
15 | CCOC(=O)c1ccc(N(C)c2nc(=O)c3cccnc3s2)cc1 | 29 |  | 
16 | CCN(c1cccc(OC)c1)c1nc(=O)c2cccnc2s1 |  | 3800 | 
17 | COc1ccc(N(C)c2nc(=O)c3cccnc3s2)cc1 |  | 3400 | 

Row | SMILES | inhibition at 10 µM (Neuron [1]) [%] | IC50 (Neuron [2]) [nM] | also measured
18 | CN(c1ccc(C2CCCCC2)cc1)c1nc(=O)c2cccnc2s1 | 29 |  | 
19 | CN(c1ccc([N+](=O)[O-])cc1)c1nc(=O)c2cccnc2s1 | 38 |  | 
20 | CC(=O)N1N=C(c2ccc(N)cc2)c2cc3c(cc2C[C@H]1C)OCO3 [TALAMPANEL] |  | 6000 | ED50 (Mus musculus): 4.2 mg/kg
21 | CN(c1ccc(C(=O)O)cc1)c1nc(=O)c2cccnc2s1 | 0 |  | 
22 | CN(c1ccc2c(c1)CCC2)c1nc(=O)c2cccnc2s1 |  | 1300 | 
23 | CN(c1ccc(N)cc1)c1nc(=O)c2cccnc2s1 | 19 |  | 
24 | Cc1ccc2c(=O)nc(N(C)c3ccc(Cl)cc3)sc2n1 | 0 |  | 
25 | Cl.O=c1[nH]c2cc(-n3ccnc3)c([N+](=O)[O-])cc2[nH]c1=O |  |  | ED50 (Mus musculus): > 100 mg/kg
26 | CN(Cc1ccccc1)c1nc(=O)c2cccnc2s1 | 0 |  | 
27 | CN(c1ccccc1)c1nc(=O)c2cccnc2s1 | 43 |  | 
28 | CN(c1ccc2sccc2c1)c1nc(=O)c2cccnc2s1 |  | 400 | 
29 | CCN(c1ccc(OC)cc1)c1nc(=O)c2cccnc2s1 |  | 2800 | 
30 | CN(c1ccsc1)c1nc(=O)c2cccnc2s1 | 28 |  | 
31 | CCN(c1ccc2c(c1)OCO2)c1nc(=O)c2cccnc2s1 |  | 400 | ED50 (Mus musculus): 38.9 mg/kg
32 | CN(c1ccc(Cl)cc1)c1nc(=O)c2cnccc2s1 | 2 |  | 
33 | CN(c1cccnc1)c1nc(=O)c2cccnc2s1 | 18 |  | 
34 | CN(c1ccc(F)cc1)c1nc(=O)c2cccnc2s1 |  | 7200 | ED50 (Mus musculus): 15.3 mg/kg
